What all share (assay type): functional
In assay [1] the test system is Rattus norvegicus. Briefly: Antiinflammatory activity against carrageenan-induced paw oedema in Albino rat at 100 mg/kg, po after 3 hrs. A digest of the protocol: (§1)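 Oral dosing. Paw volume was read by plethysmometer immediately after and 3 h after the irritant injection, and the volume difference was taken as oedema. Percent inhibition of oedema was calculated for treated groups against the control group, with a standard-drug group included.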
A general note: The carrageenan paw model is a standard test of acute inflammation.

In assay [2] the test system is Mus musculus. Nature of the assay: Analgesic activity against phenylquinone-induced in Swiss mouse assessed as effect on writhings at 50 mg/kg, po after 20 mins. The gist of the method: (§2)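 Female Swiss mice (15–20 g) screened the day before by intraperitoneal 0.2 cm³ of 0.02% aqueous phenylquinone, with writhes counted over 20 min. Mice with more than 10 writhes were used next day in groups of five. They were given the oral dose (25, 50 or 100 mg/kg) 15 min before the phenylquinone challenge, and writhing was recorded.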
On the technique in general: Writhing tests count abdominal constrictions after an irritant is injected.

The test system of assay [3] is Mus musculus. Briefly: Analgesic activity against phenylquinone-induced in Swiss mouse assessed as effect on writhings at 100 mg/kg, po after 20 mins. The gist of the method: as §2
Assay [4] has as its system Rattus norvegicus. Nature of the assay: Antiinflammatory activity against carrageenan-induced paw oedema in Albino rat at 50 mg/kg, po after 3 hrs. A digest of the protocol:
as §1

Assay [5] deals with Mus musculus. Briefly: Analgesic activity against phenylquinone-induced in Swiss mouse assessed as effect on writhings at 25 mg/kg, po after 20 mins. A digest of the protocol:
as §2

The test system of assay [6] is Mus musculus. Briefly: Analgesic activity against phenylquinone-induced in Swiss mouse assessed as effect on writhings at 75 mg/kg, po after 20 mins.

Here are results for 14 compounds from ChEMBL document CHEMBL1147924, “One pot synthesis of pyrimidine and bispyrimidine derivatives and their evaluation for anti-inflammatory and analgesic activities” (2007).

Consider `CC1=CC(C)(C)NC(=S)N1CCCC1OCC2(CO1)COC(CCCN1C(=S)NC(C)(C)C=C1C)OC2` (stereo not given), for which the results for the Activity in the assay on Rattus norvegicus [1], in the assay with Mus musculus [2] and in the assay with Mus musculus [3] were 31.8%, 25% and 75%, respectively.

Consider `CC1(C)CC(C)(O)N(CCCN2CCN(CCCN3C(=S)NC(C)(C)CC3(C)O)CC2)C(=S)N1` (stereo not given), for which the results for the Activity in the assay on Rattus norvegicus [4] and in the assay with Mus musculus [2] were 31.6% and 10%, respectively.

With `CC1CC(O)N(CCCN2CCCC2=O)C(=S)N1` (stereo not given), the figures for the Activity with Rattus norvegicus [4] and in the assay with Mus musculus [2] were 36.3% and 50%, respectively.

As to `CC1=CC(C)(C)NC(=S)N1CCCn1ccnc1`, the Activity in the assay on Rattus norvegicus [4] was 32.5%; in the assay on Mus musculus [2], 40%.

Regarding `CC1(C)CC(C)(O)N(CCc2c[nH]cn2)C(=S)N1` (stereo not given), the Activity in the assay with Rattus norvegicus [1] was found to be 65%; in the assay with Mus musculus [2] it was 25%; in the assay on Mus musculus [5], 12.5%; in the assay with Mus musculus [6], 50%; in the assay on Mus musculus [3], 100%.

`CC1=CC(C)(C)NC(=S)N1Cc1ccco1`: the Activity stood at 15.1% in the assay on Rattus norvegicus [4] and 8.5% in the assay on Mus musculus [2].

On to `CC(C)Cc1ccc(C(C)C(=O)O)cc1` (stereo not given) [IBUPROFEN], for which the Activity with Rattus norvegicus [1] came to 66.8%; with Mus musculus [2] it was 50%; with Mus musculus [3] it was 75%.

With `CC1CC(O)N(CCCC2OCC3(CO2)COC(CCCN2C(=S)NC(C)CC2O)OC3)C(=S)N1` (stereo not given), the Activity with Rattus norvegicus [1] and with Mus musculus [3] was 0% throughout.

For `CC1=CC(C)(C)NC(=S)N1c1ccccc1C#N`, the Activity in the assay on Rattus norvegicus [1] came to 0%; with Mus musculus [2], 0%; in the assay with Mus musculus [3], 25%.

Take `CC1(C)CC(C)(O)N(CCCN2CCCC2=O)C(=S)N1` (stereo not given): the figures for the Activity in the assay with Rattus norvegicus [1] and in the assay on Mus musculus [3] were 40.3% and 34%, respectively.

`CC1(C)CC(C)(O)N(CCCn2ccnc2)C(=S)N1` (stereo not given): the Activity stood at 35% with Rattus norvegicus [1], 25% in the assay on Mus musculus [2] and 50% in the assay with Mus musculus [3].

As for `CC1=CC(C)(C)NC(=S)N1c1n[nH]c(N2C(=S)NC(C)(C)C=C2C)n1`, the Activity in the assay with Rattus norvegicus [1] and in the assay on Mus musculus [3] was 0% each time.

Consider `CC1(C)CC(C)(O)N(Cc2ccco2)C(=S)N1` (stereo not given), for which the Activity came out at 10.3% in the assay with Rattus norvegicus [4] and 15% with Mus musculus [2].

Regarding `CC1CC(O)N(CCCN2CCN(CCCN3C(=S)NC(C)CC3O)CC2)C(=S)N1` (stereo not given), the Activity with Rattus norvegicus [4] was 38.6%; in the assay with Mus musculus [2], 40%.
